Experimental data as given in ChEMBL document CHEMBL3779801, “Discovery of the Selective CYP17A1 Lyase Inhibitor BMS-351 for the Treatment of Prostate Cancer” (ACS Med Chem Lett, 2016).

Legend:
[1] = Intrinsic permeability from apical to basolateral side in human Caco2 cells; format: ADME, cell-based; settings: Caco-2
[2] = Clearance in cynomolgus monkey plasma at 2 mg/kg, iv by LC-MS/MS analysis; format: ADME, organism-based, Macaca fascicularis
Method in brief: (§1)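 Cynomolgus monkeys were dosed intravenously. Plasma parameters are given as mean ± standard deviation.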

[3] = target: T1, Steroid 17-alpha-hydroxylase/17,20 lyase (Homo sapiens, UniProt P05093); experiment: Inhibition of CYP17A1 in human adrenal microsomes using [3H]-pregnenolone as substrate incubated for 90 mins by scintillation proximity assay in presence of NADPH; set-up: species or system Adrenal gland
T1 sequence (P05093 whole entry): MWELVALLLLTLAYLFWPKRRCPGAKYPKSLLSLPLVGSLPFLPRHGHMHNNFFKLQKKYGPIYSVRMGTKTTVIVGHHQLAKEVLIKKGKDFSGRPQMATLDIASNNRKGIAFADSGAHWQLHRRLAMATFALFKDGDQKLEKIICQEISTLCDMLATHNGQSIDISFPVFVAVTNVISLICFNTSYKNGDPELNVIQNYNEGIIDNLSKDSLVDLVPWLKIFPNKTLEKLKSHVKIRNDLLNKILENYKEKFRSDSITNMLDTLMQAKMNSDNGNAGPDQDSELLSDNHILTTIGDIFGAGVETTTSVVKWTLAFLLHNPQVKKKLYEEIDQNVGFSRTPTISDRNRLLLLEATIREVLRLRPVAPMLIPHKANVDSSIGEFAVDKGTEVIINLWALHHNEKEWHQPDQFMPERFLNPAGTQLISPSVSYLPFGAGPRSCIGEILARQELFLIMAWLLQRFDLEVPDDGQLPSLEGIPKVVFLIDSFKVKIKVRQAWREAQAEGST

[4] = Oral bioavailability in cynomolgus monkey plasma at 4 mg/kg after 0.25 to 45 hrs by LC-MS/MS analysis; format: ADME, organism-based, Macaca fascicularis
Method in brief: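 Oral bioavailability in cynomolgus monkey came from oral dosing of a solution formulation combined with a separate 2 mg/kg iv dose. Values are mean ± standard deviation.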

[5] = target: T2, Cytochrome P450 11B1, mitochondrial (Homo sapiens, UniProt P15538); experiment: Inhibition of CYP11B1 in human H295R cells using deoxycorticosterone as substrate incubated for 48 hrs by LC-MS method; format: ADME, cell-based
T2 sequence (P15538 whole entry): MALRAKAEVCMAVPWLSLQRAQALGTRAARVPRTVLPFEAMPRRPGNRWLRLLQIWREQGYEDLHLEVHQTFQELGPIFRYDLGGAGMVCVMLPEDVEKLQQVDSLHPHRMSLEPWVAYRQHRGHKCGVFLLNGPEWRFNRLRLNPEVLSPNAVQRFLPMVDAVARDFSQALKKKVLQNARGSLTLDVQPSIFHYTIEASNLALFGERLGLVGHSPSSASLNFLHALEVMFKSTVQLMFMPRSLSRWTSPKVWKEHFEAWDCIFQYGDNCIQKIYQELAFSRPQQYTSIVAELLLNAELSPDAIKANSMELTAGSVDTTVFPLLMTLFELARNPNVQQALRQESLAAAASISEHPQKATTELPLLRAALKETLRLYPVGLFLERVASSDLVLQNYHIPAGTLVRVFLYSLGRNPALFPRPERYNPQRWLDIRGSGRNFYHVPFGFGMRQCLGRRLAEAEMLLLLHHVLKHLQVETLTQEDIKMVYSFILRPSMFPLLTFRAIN

[6] = Intrinsic permeability from basolateral to apical side in human Caco2 cells; format: ADME, cell-based; settings: Caco-2
[7] = system: Cynomolgus monkey; experiment: Effect on progesterone level in one day castrated cynomolgus monkey assessed as baseline level at 1.5 mg/kg, po bid for 24 hrs by radiometric immunoassay; format: ADME, organism-based, Macaca fascicularis; settings: in vivo
[8] = Tmax in cynomolgus monkey plasma at 4 mg/kg, po after 0.25 to 45 hrs by LC-MS/MS analysis; format: ADME, organism-based, Macaca fascicularis
Method in brief: (§2)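 Cynomolgus monkeys were dosed orally from a solution formulation. Plasma parameters are given as mean ± standard deviation.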

[9] = target: T3, Steroid 17-alpha-hydroxylase/17,20 lyase (Macaca fascicularis, UniProt Q2XVA1); experiment: Inhibition of CYP17A1 in cynomolgus monkey adrenal microsomes using [3H]-pregnenolone as substrate incubated for 45 mins by scintillation proximity assay in presence of NADPH; set-up: species or system Adrenal gland
T3 sequence (Q2XVA1 whole entry): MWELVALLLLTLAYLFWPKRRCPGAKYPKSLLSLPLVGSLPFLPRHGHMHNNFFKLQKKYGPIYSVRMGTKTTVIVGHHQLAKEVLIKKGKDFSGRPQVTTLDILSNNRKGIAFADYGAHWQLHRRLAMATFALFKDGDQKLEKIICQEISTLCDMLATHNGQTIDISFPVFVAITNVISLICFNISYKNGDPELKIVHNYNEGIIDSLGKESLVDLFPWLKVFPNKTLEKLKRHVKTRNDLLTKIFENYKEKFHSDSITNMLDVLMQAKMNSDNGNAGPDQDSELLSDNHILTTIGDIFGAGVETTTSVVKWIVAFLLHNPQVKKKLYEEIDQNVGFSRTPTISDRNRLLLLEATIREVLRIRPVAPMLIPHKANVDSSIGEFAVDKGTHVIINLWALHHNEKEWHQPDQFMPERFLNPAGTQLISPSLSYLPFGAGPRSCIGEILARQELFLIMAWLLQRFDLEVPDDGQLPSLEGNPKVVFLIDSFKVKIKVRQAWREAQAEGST

[10] = Cmax in cynomolgus monkey plasma at 4 mg/kg, po after 0.25 to 45 hrs by LC-MS/MS analysis; format: ADME, organism-based, Macaca fascicularis; set-up: dose 4 mg/kg, route oral; method in brief: as §2
[11] = target: T3, Steroid 17-alpha-hydroxylase/17,20 lyase; experiment: Inhibition of CYP17A1 in cynomolgus monkey using [3H]-pregnenolone as substrate incubated for 45 mins by scintillation proximity assay in presence of NADPH
[12] = Volume of distribution at steady state in cynomolgus monkey plasma at 2 mg/kg, iv by LC-MS/MS analysis; format: ADME, organism-based, Macaca fascicularis; settings: read-out: Vdss; method in brief: as §1
[13] = target: T1, Steroid 17-alpha-hydroxylase/17,20 lyase; experiment: Inhibition of human CYP17A1 expressed in HEK293 cell microsomes using [3H]-pregnenolone as substrate incubated for 45 mins by scintillation proximity assay in presence of NADPH
[14] = target: T3, Steroid 17-alpha-hydroxylase/17,20 lyase; experiment: Selectivity ratio of cynomolgus monkey CYP17A1 hydroxylase activity using pregnenolone substrate to cynomolgus monkey CYP17A1 lyase activity using [3H]-hydroxypregnenolone substrate
Method in brief: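 Hydroxylase and lyase activities were run with different enzyme preparations, so the hydroxylase/lyase ratios are estimates.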

Compound: Cc1ccncc1-c1cccc2c1ncn2CC(F)(F)F
- Papp A→B [1]: 40 ×10⁻⁶ cm/s
- clearance [2]: 19 mL/min/kg
- IC50 [3]: 20 nM
- bioavailability [4]: 97%
- IC50 [5]: > 7500 nM
- Papp B→A [6]: 30 ×10⁻⁶ cm/s
- Activity [7]: Non-toxic
- Tmax [8]: 1.3 h
- IC50 [9]: 2 nM
- Cmax [10]: 3000 nM
- IC50 [11]: 4 nM
- Vd [12]: 4.4 L/kg
- IC50 [13]: 19 nM
- Selectivity ratio [14]: 11
